Laboratory results from ChEMBL document CHEMBL1123290, “Synthesis, antimalarial activity, and quantitative structure-activity relationships of tebuquine and a series of related 5-[(7-chloro-4-quinolinyl)amino]-3-[(alkylamino)methyl] [1,1'-biphenyl]-2-ols and N omega-oxides” (1986).

Columns and labels:
Type in all cases: functional
Mus musculus [1] = experiment: Antimalarial activity, administered as a single subcutaneous dose of 640 mg/kg, 72 hrs post infection measured as number of mice (Mus musculus) surviving at 60 days post infection
Procedure, shortened: (§1)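 Mice were infected with a normal drug-sensitive Plasmodium berghei strain. At 72 h postinfection each received one subcutaneous dose of compound dissolved or suspended in peanut oil, in five-mouse groups per dose. The read-out was the number of mice alive at 60 days postinfection, which were scored as cured.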

Plasmodium berghei [2] = experiment: Change in mean survival time of Plasmodium berghei infected mice (Mus musculus) on 1.25 mg/kg subcutaneous dose
Plasmodium berghei [3] = experiment: Change in mean survival time of Plasmodium berghei infected mice (Mus musculus) after […] subcutaneous dose
Plasmodium berghei [4] = experiment: Antimalarial activity as 60-day survivors in Plasmodium berghei infected mice (Mus musculus) after single 160mg/kg subcutaneous dose 72 hr post infection; procedure, shortened: as §1
Plasmodium berghei [5] = experiment: Antimalarial activity in primary screen
Plasmodium berghei [6] = experiment: Difference in mean survival time of Plasmodium berghei infected mice (Mus musculus) after 10 mg/kg subcutaneous dose
Plasmodium berghei [7] = experiment: Change in mean survival time for control (average 6.2 days) versus treated mice (Mus musculus) after 160 mg/kg subcutaneous dose
Plasmodium berghei [8] = experiment: Change in mean survival time for control (average 6.2 days) versus treated mice (Mus musculus) after 40 mg/kg subcutaneous dose
Plasmodium berghei [9] = experiment: Antimalarial activity as 60-day survivors in infected mice (Mus musculus) after single 320mg/kg subcutaneous dose 72 hr post infection; procedure, shortened: as §1
Plasmodium berghei [10] = experiment: Change in mean survival time in control (average 6.2 days) versus treated mice (Mus musculus) after 80 mg/kg subcutaneous dose
Plasmodium berghei [11] = experiment: Change in mean survival time for control (average 6.2 days) versus treated mice (Mus musculus) after 20 mg/kg subcutaneous dose
Plasmodium berghei [12] = experiment: Change in mean survival time of Plasmodium berghei infected mice (Mus musculus) after 5 mg/kg subcutaneous dose
Plasmodium berghei [13] = experiment: (§2) Change in mean survival time for control (average 6.2 days) versus treated mice (Mus musculus) 72 hrs after […] subcutaneous dose
Plasmodium berghei [14] = experiment: Change in mean survival time for control (average 6.2 days) versus treated mice (Mus musculus) 72 hrs after 20 mg/kg subcutaneous dose
Plasmodium berghei [15] = experiment: Change in mean survival time for control (average 6.2 days) versus treated mice (Mus musculus) 72 hrs after 640 mg/kg subcutaneous dose
Plasmodium berghei [16] = experiment: Change in mean survival time for control (average of 6.2 days) versus treated mice (Mus musculus) 72 hrs after 80 mg/kg subcutaneous dose
Mus musculus [17] = experiment: Antimalarial activity, administered as a single subcutaneous dose of 40 mg/kg, 72 hrs post infection measured as number of mice (Mus musculus) surviving at 60 days post infection; procedure, shortened: as §1
Plasmodium berghei [18] = experiment: Change in mean survival time for control (average 6.2 days) versus treated mice (Mus musculus) 72 hrs after […] subcutaneous dose
Plasmodium berghei [19] = experiment: Change in mean survival time for control (average 6.2 days) versus treated mice (Mus musculus) 72 hrs after 5 mg/kg subcutaneous dose
Mus musculus [20] = experiment: Antimalarial activity, administered as a single subcutaneous dose of 80 mg/kg, 72 hrs post infection measured as number of mice (Mus musculus) surviving at 60 days post infection; procedure, shortened: as §1
Plasmodium berghei [21] = experiment: Change in mean survival time for control (average 6.2 days) versus treated mice (Mus musculus) 72 hrs after 320 mg/kg subcutaneous dose
Plasmodium berghei [22] = experiment: Change in mean survival time for control (average 6.2 days) versus treated mice (Mus musculus) 72 hrs after 10 mg/kg subcutaneous dose
Plasmodium berghei [23] = experiment: Difference in mean survival time in mice (Mus musculus) (control = 6.2 days) after single 40mg/kg subcutaneous dose 72hr post infection
Plasmodium berghei [24] = experiment: Change in mean survival time for control (average 6.2 days) versus treated mice (Mus musculus) 72 hrs after 160 mg/kg subcutaneous dose
Plasmodium berghei [25] = experiment: as §2; remark: listed apart in the source
Plasmodium berghei [26] = experiment: Change in mean survival time for control (average 6.2 days) versus treated mice (Mus musculus) after 320 mg/kg subcutaneous dose
Plasmodium berghei [27] = experiment: Antimalarial activity as 60-day survivors in infected mice (Mus musculus) after single 20 mg/kg subcutaneous dose 72hr post infection; procedure, shortened: as §1

SMILES | No. of mice cured (Mus musculus [1]) | No. of mice cured (Plasmodium berghei [4]) | ED30 (Plasmodium berghei [5]) | Delta MST (Plasmodium berghei [7]) | Delta MST (Plasmodium berghei [8]) | No. of mice cured (Plasmodium berghei [9]) | Delta MST (Plasmodium berghei [10]) | Delta MST (Plasmodium berghei [11]) | Delta MST (Plasmodium berghei [13]) | Delta MST (Plasmodium berghei [14]) | No. of mice cured (Mus musculus [17]) | Delta MST (Plasmodium berghei [18]) | Delta MST (Plasmodium berghei [19]) | No. of mice cured (Mus musculus [20]) | Delta MST (Plasmodium berghei [22]) | Delta MST (Plasmodium berghei [25]) | Delta MST (Plasmodium berghei [26]) | No. of mice cured (Plasmodium berghei [27]) | other results
CCN(CC)Cc1cc(Nc2cc[n+]([O-])c3cc(Cl)ccc23)cc(-c2ccccc2C(F)(F)F)c1O | 5 | 4 | 56.1 mg/kg | 24.7 days | 15.5 days | 5 | 24.7 days | 7.7 days | – | – | – | – | – | – | – | – | – | – | Delta MST (Plasmodium berghei [2]): 0.5 days; Delta MST (Plasmodium berghei [3]): 0.1 days; Delta MST (Plasmodium berghei [6]): 4.1 days; Delta MST (Plasmodium berghei [12]): 0.7 days
CCCN(CCC)Cc1cc(Nc2ccnc3cc(Cl)ccc23)cc(-c2ccc(Cl)cc2)c1O | 3 | 2 | – | – | – | 4 | – | – | 0.4 days | 11.2 days | 1 | 0.8 days | 3.8 days | 3 | 6.8 days | – | – | – | Delta MST (Plasmodium berghei [15]): 18.1 days; Delta MST (Plasmodium berghei [16]): 27.6 days; Delta MST (Plasmodium berghei [21]): 29.6 days; Delta MST (Plasmodium berghei [23]): 24.4 days; Delta MST (Plasmodium berghei [24]): 26.6 days
[O-][n+]1ccc(Nc2cc(CN3CCCC3)c(O)c(-c3ccc(Cl)c(Cl)c3)c2)c2ccc(Cl)cc21 | 5 | 3 | – | 24.4 days | 10.7 days | 5 | 25.4 days | 7.9 days | – | – | – | – | – | 2 | – | – | – | – | Delta MST (Plasmodium berghei [2]): -0.1 days; Delta MST (Plasmodium berghei [3]): -0.1 days; Delta MST (Plasmodium berghei [6]): 2.3 days; Delta MST (Plasmodium berghei [12]): 0.7 days
CCN(CC)Cc1cc(Nc2cc[n+]([O-])c3cc(Cl)ccc23)cc(-c2cc(OC)ccc2OC)c1O | 1 | – | 2450 mg/kg | 6 days | 2.6 days | – | 2 days | 0.6 days | – | – | – | – | – | – | – | 27.1 days | 7.8 days | – | –
CCN(CC)Cc1cc(Nc2cc[n+]([O-])c3cc(Cl)ccc23)cc(-c2ccc(OC)c(OC)c2)c1O | 2 | – | 204 mg/kg | 11.4 | 5.4 days | 3 | 5 days | 2.4 days | – | – | – | – | – | – | – | 11.1 days | 12.4 days | – | –
CCN(CC)Cc1cc(Nc2ccnc3cc(Cl)ccc23)cc(-c2ccccc2Cl)c1O | 5 | 4 | 15.3 mg/kg | – | – | 4 | – | – | 0.7 days | 17.2 days | 5 | 0.3 days | 4.7 days | 5 | 14.7 days | – | – | 2 | Delta MST (Plasmodium berghei [21]): 41.9 days; Delta MST (Plasmodium berghei [24]): 41.9 days
CCN(CC)Cc1cc(Nc2ccnc3cc(Cl)ccc23)cc(-c2c(F)cccc2F)c1O | 4 | 5 | 23.7 mg/kg | – | – | 5 | – | – | 0.1 days | 12.2 days | 1 | 2.7 days | 7.9 days | 2 | 8.3 days | – | – | 1 | Delta MST (Plasmodium berghei [15]): 36.8 days; Delta MST (Plasmodium berghei [16]): 24.1 days; Delta MST (Plasmodium berghei [23]): 16.9 days
CC(C)(C)NCc1cc(Nc2ccnc3cc(Cl)ccc23)cc(-c2ccc(Cl)c(Cl)c2)c1O | 4 | 4 | – | – | – | 3 | – | – | 0.7 days | 10.5 days | 2 | 0.1 days | 6.1 days | 4 | 9.7 days | – | – | 1 | Delta MST (Plasmodium berghei [15]): 16.4 days; Delta MST (Plasmodium berghei [16]): 30.4 days; Delta MST (Plasmodium berghei [21]): 14.4 days; Delta MST (Plasmodium berghei [23]): 27.4 days; Delta MST (Plasmodium berghei [24]): 13.4 days
CCN(CC)Cc1cc(Nc2cc[n+]([O-])c3cc(Cl)ccc23)cc(-c2ccccn2)c1O | 1 | – | 550 mg/kg | 3 days | 0 days | 1 | 1 days | 0.4 days | – | – | – | – | – | – | – | 9.1 days | 5.1 days | – | –
CCN(CC)Cc1cc(Nc2cc[n+]([O-])c3cc(Cl)ccc23)cc(-c2ccncc2)c1O | 3 | – | 330 mg/kg | 10.7 days | 5.7 days | 2 | 8.3 days | 3.3 days | – | – | – | – | – | – | – | 21.9 days | 12.6 days | – | –
CCN(CC)Cc1cc(Nc2cc[n+]([O-])c3cc(Cl)ccc23)cc(-c2ccc(C)cc2)c1O | – | – | – | 5.1 days | 0.5 days | – | 4.3 days | – | – | – | – | – | – | – | – | 10.5 days | 15.7 days | 1.3 | –
CCN(CC)Cc1cc(Nc2cc[n+]([O-])c3cc(Cl)ccc23)cc(-c2ccccc2OC)c1O | 1 | 2 | 170 mg/kg | 8.9 days | 6.9 days | 1 | 8.7 days | 0.7 days | – | – | – | – | – | – | – | 27.2 days | 36.2 days | – | –
CCN(CC)Cc1cc(Nc2cc[n+]([O-])c3cc(Cl)ccc23)cc(-c2cccc3ccccc23)c1O | 1 | – | 14400 mg/kg | 6.4 days | 0.4 days | – | 3 days | 0 days | – | – | – | – | – | – | – | 12.9 days | 1.6 days | – | –
CCN(CC)Cc1cc(Nc2cc[n+]([O-])c3cc(Cl)ccc23)cc(-c2ccc(OC)cc2)c1O | 2 | – | 423 mg/kg | 7.3 | 7.3 days | 1 | 9.1 days | 3.7 days | – | – | – | – | – | – | – | 15 days | 8.2 days | – | Delta MST (Plasmodium berghei [2]): 0.1 days; Delta MST (Plasmodium berghei [3]): -0.1 days; Delta MST (Plasmodium berghei [6]): 1.1 days
CCN(CC)Cc1cc(Nc2cc[n+]([O-])c3cc(Cl)ccc23)cc(-c2cccc(F)c2)c1O | 1 | 3 | 33.7 mg/kg | 29.6 days | 22.8 days | 3 | 22.6 days | 27.2 days | – | – | – | – | – | 2 | – | 14.8 days | 24.1 days | – | Delta MST (Plasmodium berghei [2]): -0.1 days; Delta MST (Plasmodium berghei [3]): 0.5 days; Delta MST (Plasmodium berghei [12]): 4.5 days
CN(C)Cc1cc(Nc2ccnc3cc(Cl)ccc23)cc(-c2ccc(Cl)cc2)c1O | 1 | 5 | 6.2 mg/kg | – | – | 1 | – | – | 1.2 days | 36.8 days | 4 | 6 days | 14.2 days | 4 | 20.4 days | – | – | 3 | Delta MST (Plasmodium berghei [15]): 18.7 days; Delta MST (Plasmodium berghei [16]): 45.4 days; Delta MST (Plasmodium berghei [21]): 14.4 days; Delta MST (Plasmodium berghei [23]): 18.8 days
